KCNQ1 block: inhibitors of human KCNQ1 channel, primary screen, cell-based, thallium flux, high-throughput. actives 1.3% (n = 310,000). CHO-K1 KCNQ1, FluxOR thallium flux fluorescence; active compounds read high. AID 2642, 2010. B-score at 10 µM. Potassium voltage-gated channel subfamily KQT member 1 (Homo sapiens), P51787;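 active = compounds whose thallium flux B-score, printed positive for inhibition, exceeds three library SD while starting fluorescence stays within three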;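 also: channel opened by potassium depolarization with thallium stimulus after 20 min compound exposure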
hERG protect: hERG rescue from dofetilide block, primary screen, cell-based, CHO-hERG, FluxOR thallium flux, dofetilide IC70 | dofetilide IC70 present | Voltage-gated inwardly rectifying potassium channel KCNH2 (Homo sapiens), Q12809 | actives 0.51% (n = 310,000) | activation (rescue from dofetilide block), less the hit threshold, % at 10 µM;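 active = activation above the mean of controls blocked by dofetilide plus 5 SD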;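 also: thallium influx through hERG after potassium depolarization seen as dye fluorescence rise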
KCNK3 inh: human KCNK3 channel inhibitors, primary screen, CHO cells, FluxOR thallium flux, B-score; Potassium channel subfamily K member 3 (Homo sapiens), O14649; FluxOR fluorescence; active compounds read low; B-score at 10 µM; actives 0.84% (n = 340,000);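 active = B-score under library mean minus 4 SD, starting fluorescence ratio at most library mean plus 5 SD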;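 also: more negative B-score means stronger inhibition of thallium flux through KCNK3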
KCNK9 block: KCNK9 potassium channel inhibitors, primary screen, HEK293 cells, thallium flux | Potassium channel subfamily K member 9 (Homo sapiens), Q9NPC2 | FluxOR thallium flux fluorescence; active compounds read low | B-score at 10 µM | actives 1.2% (n = 310,000);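 active = ratio B-score over 3 SD below the library mean, with starting fluorescence within 5 SD of its mean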;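 also: negative B-score means less thallium flux so channel inhibition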
KCNQ1 act: potentiators or activators of KCNQ1 channel, primary screen, cell-based, thallium flux, high-throughput | CHO-K1 KCNQ1, thallium flux FluxOR fluorescence; active compounds read high | actives 0.35% (n = 310,000) | Potassium voltage-gated channel subfamily KQT member 1 (Homo sapiens), P51787 | B-score at 10 µM;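 active = fluorescence ratio B-score, a plate-corrected score, at least three library SD, with initial intensity B-score within 5 SD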
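Schedule – 37 °C overnight plating, 90-min dark dye load, 20-min compound pretreatment · System – stable KCNQ1 CHO-K1 line · Probe or stimulus – thallium- and potassium-containing depolarizing buffer · Measured by – kinetic FluxOR fluorescence, 10 s baseline plus 110 s post-stimulus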
Kir21 inh: inhibitors of mouse Kir2.1 inward-rectifier potassium channel | actives 0.85% (n = 310,000) | Inward rectifier potassium channel 2 (Mus musculus), P35561 | HEK293-Kir2.1, FluxOR thallium flux fluorescence; active compounds read low | B-score at 10 µM;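 active = fluorescence ratio B-score at or below minus 3 SD of library scores, with starting-brightness B-score within 2 SD, cut at about -4.2 in these data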;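 also: channel flux triggered by added potassium and thallium sulfate stimulus; B-score of peak minus minimum fluorescence over baseline after thallium stimulus; more negative B-score means stronger Kir2.1 block with less thallium influx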
KCNQ1 inh valid: KCNQ1 potassium channel inhibitors, confirmation, cell-based, Tl flux, duplicate | inhibition, % at 10 µM | actives 93% (n = 1,600) | shares compounds with KCNQ1 block | KCNQ1 cell line, FluxOR thallium flux fluorescence | AID 588353, 2011;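 active = primary screen active, with duplicate mean exceeding buffer control mean plus 3 SD of buffer wells, cut at about 28% in these data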;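 also: 0% = buffer control ratio and 100% = XE991 inhibitor control ratio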
CHO Tl flux: thallium flux effects in parental CHO cells, counter-screen for KCNQ1 inhibitor project, cell-based, Tl flux; shares compounds with KCNQ1 block; parental CHO-K1, FluxOR thallium flux fluorescence ratio; active compounds read low; zero means no signal rise above baseline; fluorescence ratio (Tl flux) at 10 µM; actives 21% (n = 1,600); AID 588366, 2011;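 active = mean of duplicate thallium-flux fluorescence ratios in parental host cells more than 5 SD below the buffer control mean, cut at about 0.38 in these data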;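 also: ratio is peak minus minimum fluorescence divided by baseline fluorescence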
KCNQ1 APC inh: KCNQ1 channel inhibitors, confirmation, orthogonal assay, cell-based, automated electrophysiology. actives 20% (n = 490). AID 624120, 2012. KCNQ1-CHO cells, automated patch clamp current. shares compounds with KCNQ1 block. calls only at 10 µM;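 active = KCNQ1 current drop exceeding 3 SD of negative control wells, seen in both duplicate runs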;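 also: steady state current during a 2 s step from -80 to +40 mV; negative values mean current inhibition and positive values mean potentiation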
KCNQ2 inh: KCNQ2 channel inhibition, selectivity assay for KCNQ1 inhibitor project, cell-based. inhibition, % at 10 µM. shares compounds with KCNQ1 block. KCNQ2 cells, FluxOR thallium flux fluorescence. actives 71% (n = 1,600);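 active = mean percent inhibition of the KCNQ2 thallium signal more than 5 SD above the buffer-only control wells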;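 also: KCNQ2 expressed in CHO cells; 0% = buffer control wells and 100% = XE-991 inhibitor control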
KCNQ1 KCNE1 spec: KCNQ1/KCNE1 channel inhibition, selectivity assay for KCNQ1 inhibitor project, CHO-K1 cells, thallium flux, FluxOR | shares compounds with KCNQ1 block | FluxOR thallium flux fluorescence | inhibition, % at 10 µM | actives 77% (n = 1,600);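 active = mean percent inhibition of duplicate wells above the buffer-only control mean plus 3 SD of those controls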;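 also: 0% = buffer only wells and 100% = XE-991 inhibitor control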
KCNK9 block conf: KCNK9 potassium channel inhibitors, confirmation, HEK293 cells, thallium flux, duplicate; shares compounds with KCNK9 block; FluxOR thallium flux fluorescence; inhibition, % at 10 µM; actives 43% (n = 4,900); AID 492992, 2010;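 active = thallium signal inhibited by more than 5 SD of the compound-free buffer control wells, on both duplicate plates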;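 also: 0% = assay buffer control wells without compound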
Kir21 sel: mouse Kir2.1 channel inhibition, confirmation, selectivity assay for KCNK9 modulator project, cell-based, HEK293, thallium flux; Kir2.1 cells, FluxOR thallium flux fluorescence; shares compounds with KCNK9 block; AID 492993, 2010; inhibition, % at 10 µM; actives 4% (n = 4,900);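 active = thallium signal drop more than 5 SD beyond the mean of the no-compound control wells, seen in both duplicate plates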;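 also: signal is fluorescence rise after thallium addition divided by baseline fluorescence; plate controls were assay buffer only for no effect and full block by chlorpromazine control for full effect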
KCNK9 uninduced: thallium flux in non-induced HEK293 cells, confirmation, counter-screen for KCNK9 inhibitor project, cell-based, second counter screen, non-induced KCNK9-HEK293. shares compounds with KCNK9 block. FluxOR thallium flux. inhibition, % at 10 µM. actives 40% (n = 4,900). AID 492997, 2010;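 active = thallium signal drop beyond 5 SD of the untreated control mean, on both duplicate plates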;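 also: plate controls were buffer only IC0 wells for no effect and SID17386958 at its maximal inhibitory level for full effect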
The depositor's hits bear a star; i = inactive; · = not tested or not shown; + = active, no number. Rows were chosen to be rich in hits. Some 3.7% of all compounds tested hit in one or more screens of this group.

SMILES | KCNQ1 block | hERG protect | KCNK3 inh | KCNK9 block | KCNQ1 act | Kir21 inh | KCNQ1 inh valid | CHO Tl flux | KCNQ2 inh | KCNQ1 KCNE1 spec | KCNK9 block conf | Kir21 sel | KCNK9 uninduced | others
CC(C)c1ccc(NC(=O)c2sccc2-n2cccc2)cc1 | 6* | -4 | i | -11* | i | 0.79 | 128* | 0.4 | 114%* | 178%* | 46%* | i | 44%* | KCNQ1 APC inh=+
CCc1cccc(CC)c1NC(=S)NCC(c1cccnc1)N(C)C (stereo not drawn) | i | -6 | i | i | i | 0.07 | · | · | · | · | · | · | ·
Cc1ccc(-c2cc(-c3ccc(F)cc3)c(C#N)c(N)n2)o1 | i | -12 | i | i | i | -2.2 | · | · | · | · | · | · | ·
Cc1ccc2c(c1)N(CC(=O)NCCc1ccccc1)C(=O)c1cccnc1O2 | i | -11 | i | i | i | -1.6 | · | · | · | · | i | i | i
COc1ccccc1C/C(N)=N/OC(=O)COc1ccc2ccccc2c1 | i | -5 | i | i | i | -0.02 | · | · | · | · | i | i | i
CCCc1nc(SCC(=O)N2CCC(Cc3ccccc3)CC2)c2c(=O)n(C)c(=O)n(C)c2n1 | 6* | -34 | i | i | i | -0.4 | 98* | 0.41 | i | i | i | i | i
CC(C)(C)c1nc(SCC(=O)c2ccccc2)c2ccccc2n1 | 9* | -19 | i | -9* | i | -0.33 | 84* | 0.68 | i | 58%* | 46%* | 51%* | 47%*
Cc1ccc(NC(=O)c2ncn(CC(=O)NCc3ccc4c(c3)OCO4)n2)cc1C | · | · | i | · | · | · | · | · | · | · | · | · | ·
CC(=O)c1sc2nc(-c3cccs3)cc(C(F)(F)F)c2c1N | 7* | -4 | i | -9.1* | i | -3.7 | 104* | 0.29* | i | 154%* | 42%* | 30%* | 66%*

High-throughput results from PubChem.
